Test results published in ChEMBL document CHEMBL1255499, “Recombinant phenotyping of cytomegalovirus UL97 kinase sequence variants for ganciclovir resistance” (Antimicrob Agents Chemother, 2010).

How the values were obtained:
Human betaherpesvirus 5 [1] = assay: Antiviral activity against Human cytomegalovirus T3243 expressing UL97 kinase T659I mutant gene infected in human foreskin fibroblast measured 6 days post infection by SEAP reporter gene assay; assay type: functional, organism-based; details: Human betaherpesvirus 5, T3243, 144 h
Summary of the method: (§1)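 Ganciclovir SEAP yield reduction. Confluent HFF (2 × 10⁵ cells/well) infected with cell-free virus stock at MOI 0.02. Inoculum removed after 1.5 h and replaced with medium containing serial 2-fold GCV dilutions, top concentration 4 to 32 μM. Supernatant SEAP read by chemiluminescent substrate at day 6. EC₅₀ is the concentration giving 50% SEAP reduction; mean and SD of ≥7 determinations over ≥4 setup dates.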

Human betaherpesvirus 5 [2] = assay: Antiviral activity against Human cytomegalovirus T3239 expressing UL97 kinase V665I mutant gene infected in human foreskin fibroblast measured 6 days post infection by SEAP reporter gene assay; details: Human betaherpesvirus 5, T3239, 144 h
Human betaherpesvirus 5 [3] = assay: Antiviral activity against Human cytomegalovirus T3130 expressing UL97 kinase V665I mutant gene infected in human foreskin fibroblast measured 6 days post infection by SEAP reporter gene assay; details: Human betaherpesvirus 5, T3130, 144 h
Human betaherpesvirus 5 [4] = assay: Antiviral activity against Human cytomegalovirus T3264 expressing UL97 kinase G623S mutant gene infected in human foreskin fibroblast measured 6 days post infection by SEAP reporter gene assay; assay type: functional, organism-based; details: Human betaherpesvirus 5, T3264, 144 h; summary of the method: as §1
Human betaherpesvirus 5 [5] = assay: Antiviral activity against Human cytomegalovirus T3329 expressing UL97 kinase C603W mutant gene infected in human foreskin fibroblast measured 6 days post infection by SEAP reporter gene assay; details: Human betaherpesvirus 5, T3329, 144 h
Human betaherpesvirus 5 [6] = assay: Antiviral activity against Human cytomegalovirus T3327 expressing UL97 kinase C603S mutant gene infected in human foreskin fibroblast measured 6 days post infection by SEAP reporter gene assay; assay type: functional, organism-based; details: Human betaherpesvirus 5, T3327, 144 h
Summary of the method: (§2)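 Confluent HFF (2 × 10⁵ cells/well) infected with cell-free recombinant AD169-derived SEAP-reporter CMV at MOI 0.02 for 1.5 h. Inoculum then replaced with medium holding serial 2-fold ganciclovir dilutions, top concentration 4 to 32 μM. Supernatant SEAP read by chemiluminescent substrate at day 6. EC₅₀ is the concentration giving 50% SEAP reduction, reported as mean and SD of ≥7 determinations over ≥4 setup dates.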

Human betaherpesvirus 5 [7] = assay: Antiviral activity against Human cytomegalovirus T3331 expressing UL97 kinase C603R mutant gene infected in human foreskin fibroblast measured 6 days post infection by SEAP reporter gene assay; assay type: functional, organism-based; details: Human betaherpesvirus 5, T3331, 144 h; summary of the method: as §2
Human betaherpesvirus 5 [8] = assay: Antiviral activity against Human cytomegalovirus T3041 expressing UL97 kinase L600I mutant gene infected in human foreskin fibroblast measured 6 days post infection by SEAP reporter gene assay; assay type: functional, organism-based; details: Human betaherpesvirus 5, T3041, 144 h; summary of the method: as §2
Human betaherpesvirus 5 [9] = assay: Antiviral activity against Human cytomegalovirus T3146 expressing UL97 kinase K599R mutant gene infected in human foreskin fibroblast measured 6 days post infection by SEAP reporter gene assay; details: Human betaherpesvirus 5, T3146, 144 h
Human betaherpesvirus 5 [10] = assay: Antiviral activity against Human cytomegalovirus T3253 expressing UL97 kinase K599R mutant gene infected in human foreskin fibroblast measured 6 days post infection by SEAP reporter gene assay; details: Human betaherpesvirus 5, T3253, 144 h
Human betaherpesvirus 5 [11] = assay: Antiviral activity against Human cytomegalovirus T3252 expressing UL97 kinase A594V mutant gene infected in human foreskin fibroblast measured 6 days post infection by SEAP reporter gene assay; assay type: functional, organism-based; details: Human betaherpesvirus 5, T3252, 144 h; summary of the method: as §2
Human betaherpesvirus 5 [12] = assay: Antiviral activity against Human cytomegalovirus T2255 expressing UL97 kinase A594V mutant gene infected in human foreskin fibroblast measured 6 days post infection by SEAP reporter gene assay; assay type: functional, organism-based; details: Human betaherpesvirus 5, T2255, 144 h; summary of the method: as §2
Human betaherpesvirus 5 [13] = assay: Antiviral activity against Human cytomegalovirus T3258 expressing UL97 kinase A594E mutant gene infected in human foreskin fibroblast measured 6 days post infection by SEAP reporter gene assay; details: Human betaherpesvirus 5, T3258, 144 h
Human betaherpesvirus 5 [14] = assay: Antiviral activity against Human cytomegalovirus T3259 expressing UL97 kinase C592G mutant gene infected in human foreskin fibroblast measured 6 days post infection by SEAP reporter gene assay; assay type: functional, organism-based; details: Human betaherpesvirus 5, T3259, 144 h; summary of the method: as §1
Human betaherpesvirus 5 [15] = assay: Antiviral activity against Human cytomegalovirus T2258 expressing UL97 kinase C592G mutant gene infected in human foreskin fibroblast measured 6 days post infection by SEAP reporter gene assay; assay type: functional, organism-based; details: Human betaherpesvirus 5, T2258, 144 h; summary of the method: as §2
Human betaherpesvirus 5 [16] = assay: Antiviral activity against Human cytomegalovirus T3244 expressing UL97 kinase A588V mutant gene infected in human foreskin fibroblast measured 6 days post infection by SEAP reporter gene assay; details: Human betaherpesvirus 5, T3244, 144 h
Human betaherpesvirus 5 [17] = assay: Antiviral activity against Human cytomegalovirus T3216 expressing UL97 kinase A588V mutant gene infected in human foreskin fibroblast measured 6 days post infection by SEAP reporter gene assay; details: Human betaherpesvirus 5, T3216, 144 h
Human betaherpesvirus 5 [18] = assay: Antiviral activity against Human cytomegalovirus T3240 expressing UL97 kinase N510S mutant gene infected in human foreskin fibroblast measured 6 days post infection by SEAP reporter gene assay; assay type: functional, organism-based; details: Human betaherpesvirus 5, T3240, 144 h; summary of the method: as §1
Human betaherpesvirus 5 [19] = assay: Antiviral activity against Human cytomegalovirus T3215 expressing UL97 kinase A478V mutant gene infected in human foreskin fibroblast measured 6 days post infection by SEAP reporter gene assay; details: Human betaherpesvirus 5, T3215, 144 h
Human betaherpesvirus 5 [20] = assay: Antiviral activity against Human cytomegalovirus T3242 expressing UL97 kinase A478V mutant gene infected in human foreskin fibroblast measured 6 days post infection by SEAP reporter gene assay; details: Human betaherpesvirus 5, T3242, 144 h
Human betaherpesvirus 5 [21] = assay: Antiviral activity against Human cytomegalovirus T3136 expressing UL97 kinase H469Y mutant gene infected in human foreskin fibroblast measured 6 days post infection by SEAP reporter gene assay; assay type: functional, organism-based; details: Human betaherpesvirus 5, T3136, 144 h; summary of the method: as §1
Human betaherpesvirus 5 [22] = assay: Antiviral activity against Human cytomegalovirus T2924 expressing UL97 kinase H469Y mutant gene infected in human foreskin fibroblast measured 6 days post infection by SEAP reporter gene assay; assay type: functional, organism-based; details: Human betaherpesvirus 5, T2924, 144 h; summary of the method: as §2
Human betaherpesvirus 5 [23] = assay: Antiviral activity against Human cytomegalovirus T3257 expressing UL97 kinase V466M mutant gene infected in human foreskin fibroblast measured 6 days post infection by SEAP reporter gene assay; details: Human betaherpesvirus 5, T3257, 144 h
Human betaherpesvirus 5 [24] = assay: Antiviral activity against Human cytomegalovirus T2259 expressing UL97 kinase M460V mutant gene infected in human foreskin fibroblast measured 6 days post infection by SEAP reporter gene assay; assay type: functional, organism-based; details: Human betaherpesvirus 5, T2259, 144 h; summary of the method: as §2
Human betaherpesvirus 5 [25] = assay: Antiviral activity against Human cytomegalovirus T3346 expressing UL97 kinase M460T mutant gene infected in human foreskin fibroblast measured 6 days post infection by SEAP reporter gene assay; assay type: functional, organism-based; details: Human betaherpesvirus 5, T3346, 144 h; summary of the method: as §2
Human betaherpesvirus 5 [26] = assay: Antiviral activity against Human cytomegalovirus T3184 expressing UL97 kinase L405P mutant gene infected in human foreskin fibroblast measured 6 days post infection by SEAP reporter gene assay; details: Human betaherpesvirus 5, T3184, 144 h
Human betaherpesvirus 5 [27] = assay: Antiviral activity against Human cytomegalovirus T2789 expressing UL97 kinase L405P mutant gene infected in human foreskin fibroblast measured 6 days post infection by SEAP reporter gene assay; details: Human betaherpesvirus 5, T2789, 144 h
Human betaherpesvirus 5 [28] = assay: Antiviral activity against Human cytomegalovirus T3326 harboring Frt motif upstream of UL97 kinase N68D L126Q I244V mutant gene infected in human foreskin fibroblast measured 6 days post infection by SEAP reporter gene assay; details: Human betaherpesvirus 5, T3326, 144 h
Human betaherpesvirus 5 [29] = assay: Antiviral activity against Human cytomegalovirus T3261 harboring Frt motif upstream of UL97 kinase infected in human foreskin fibroblast measured 6 days post infection by SEAP reporter gene assay; details: Human betaherpesvirus 5, T3261, 144 h
Human betaherpesvirus 5 [30] = assay: Antiviral activity against Human cytomegalovirus T3185 harboring Frt motif upstream of UL97 gene and expressing UL97 kinase H587Y mutant gene infected in human foreskin fibroblast measured 6 days post infection by SEAP reporter gene assay; details: Human betaherpesvirus 5, T3185, 144 h
Human betaherpesvirus 5 [31] = assay: Antiviral activity against Human cytomegalovirus T3135 expressing UL97 kinase H587Y mutant gene infected in human foreskin fibroblast measured 6 days post infection by SEAP reporter gene assay; details: Human betaherpesvirus 5, T3135, 144 h
Human betaherpesvirus 5 [32] = assay: Antiviral activity against Human cytomegalovirus T3099 expressing UL97 kinase H587Y mutant gene infected in human foreskin fibroblast measured 6 days post infection by SEAP reporter gene assay; details: Human betaherpesvirus 5, T3099, 144 h
Human betaherpesvirus 5 [33] = assay: Antiviral activity against Human cytomegalovirus T2233 expressing UL97 kinase H587Y mutant gene infected in human foreskin fibroblast measured 6 days post infection by SEAP reporter gene assay; details: Human betaherpesvirus 5, T2233, 144 h
Human betaherpesvirus 5 [34] = assay: Antiviral activity against Human cytomegalovirus T2211 expressing UL97 kinase H587Y mutant gene infected in human foreskin fibroblast measured 6 days post infection by SEAP reporter gene assay; details: Human betaherpesvirus 5, T2211, 144 h

## Nc1nc2c(ncn2COC(CO)CO)c(=O)[nH]1 [GANCICLOVIR]
Human betaherpesvirus 5 [1]
  EC50: 1260 nM
Human betaherpesvirus 5 [2]
  EC50: 1060 nM
Human betaherpesvirus 5 [3]
  EC50: 1220 nM
Human betaherpesvirus 5 [4]
  EC50: 1130 nM
Human betaherpesvirus 5 [5]
  EC50: 7.81 µM
Human betaherpesvirus 5 [6]
  EC50: 1850 nM
Human betaherpesvirus 5 [7]
  EC50: 8.18 µM
Human betaherpesvirus 5 [8]
  EC50: 1500 nM
Human betaherpesvirus 5 [9]
  EC50: 940 nM
Human betaherpesvirus 5 [10]
  EC50: 1230 nM
Human betaherpesvirus 5 [11]
  EC50: 8.48 µM
Human betaherpesvirus 5 [12]
  EC50: 9.24 µM
Human betaherpesvirus 5 [13]
  EC50: 2980 nM
Human betaherpesvirus 5 [14]
  EC50: 3000 nM
Human betaherpesvirus 5 [15]
  EC50: 3.36 µM
Human betaherpesvirus 5 [16]
  EC50: 990 nM
Human betaherpesvirus 5 [17]
  EC50: 1230 nM
Human betaherpesvirus 5 [18]
  EC50: 1140 nM
Human betaherpesvirus 5 [19]
  EC50: 950 nM
Human betaherpesvirus 5 [20]
  EC50: 770 nM
Human betaherpesvirus 5 [21]
  EC50: 1050 nM
Human betaherpesvirus 5 [22]
  EC50: 1330 nM
Human betaherpesvirus 5 [23]
  EC50: 1240 nM
Human betaherpesvirus 5 [24]
  EC50: 8.52 µM
Human betaherpesvirus 5 [25]
  EC50: 9.24 µM
Human betaherpesvirus 5 [26]
  EC50: 2760 nM
Human betaherpesvirus 5 [27]
  EC50: 3.02 µM
Human betaherpesvirus 5 [28]
  EC50: 1090 nM
Human betaherpesvirus 5 [29]
  EC50: 990 nM
Human betaherpesvirus 5 [30]
  EC50: 960 nM
Human betaherpesvirus 5 [31]
  EC50: 1000 nM
Human betaherpesvirus 5 [32]
  EC50: 1020 nM
Human betaherpesvirus 5 [33]
  EC50: 1110 nM
Human betaherpesvirus 5 [34]
  EC50: 1100 nM
